Source: ChEMBL document CHEMBL4837210 (Eur J Med Chem, 2021)

Columns and labels:
Assay type in all cases: functional
Staphylococcus aureus [1] = assay: Antibacterial activity against methicillin-resistant Staphylococcus aureus ATCC 43300 assessed as inhibition of bacterial growth by broth microdilution method; conditions: time 24 hrs
Summary of the method: (§1)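 Broth microdilution MIC. A 0.5 McFarland suspension was diluted 10-fold and added at 1.5 × 10⁷ cfu/mL to 2-fold dilutions (0.125–64) in Mueller Hinton broth. Incubated aerobically 24 h at 37 °C. MIC was the lowest concentration with no visible turbidity.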

Escherichia coli = assay: Antibacterial activity against penicillin-susceptible Escherichia coli ATCC 25922 assessed as inhibition of bacterial growth measured by broth microdilution method; conditions: time 24 hrs
Summary of the method: (§2)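 Broth microdilution in Mueller Hinton broth. A 0.5 McFarland suspension was diluted tenfold, giving an inoculum of 1.5 × 10⁷ cfu/mL. This was added to 2-fold serial compound dilutions from […]. Plates were incubated aerobically at 37 °C for 24 h. MIC was the lowest concentration with no visible turbidity.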

Bacillus pumilus = assay: Antibacterial activity against penicillin-susceptible Bacillus pumilus CMCC 63202 assessed as bacterial growth inhibition by broth dilution method; conditions: time 24 hrs; summary of the method: as §2
Bacillus subtilis = assay: Antibacterial activity against penicillin-susceptible Bacillus subtilis ATCC 9372 assessed as bacterial growth inhibition incubated for 24 hrs by CLSI protocol based broth microdilution method
[2] = tested on: Staphylococcus epidermidis; assay: Antibacterial activity against penicillin-resistant Staphylococcus epidermidis assessed as inhibition of bacterial growth measured by broth microdilution method; conditions: time 24 hrs
Staphylococcus aureus [3] = assay: Antibacterial activity against Staphylococcus aureus assessed as inhibition of bacterial growth measured by broth microdilution method; conditions: time 24 hrs; summary of the method: as §2
Streptococcus pyogenes [4] = assay: Antibacterial activity against erythromycin-resistant Streptococcus pyogenes 2 assessed as bacterial growth inhibition incubated for 24 hrs by CLSI protocol based broth microdilution method
Staphylococcus aureus [5] = assay: Antibacterial activity against erythromycin-susceptible Staphylococcus aureus ATCC 25923 assessed as bacterial growth inhibition incubated for 24 hrs by CLSI protocol based broth microdilution method
Pseudomonas aeruginosa = assay: Antibacterial activity against penicillin-susceptible Pseudomonas aeruginosa ATCC27853 assessed as bacterial growth inhibition incubated for 24 hrs by CLSI protocol based broth microdilution method
Streptococcus pyogenes [6] = assay: Antibacterial activity against erythromycin-susceptible Streptococcus pyogenes clinical isolate 1 assessed as bacterial growth inhibition incubated for 24 hrs by CLSI protocol based broth microdilution method
Staphylococcus aureus [7] = assay: Antibacterial activity against penicillin-resistant Staphylococcus aureus assessed as inhibition of bacterial growth measured by broth microdilution method; conditions: time 24 hrs; summary of the method: as §1

Row | Compound | MIC (Staphylococcus aureus [1]) [µg/mL] | MIC (Escherichia coli) [µg/mL] | MIC (Bacillus pumilus) [µg/mL] | MIC (Bacillus subtilis) [µg/mL] | MIC [2] [µg/mL] | MIC (Staphylococcus aureus [3]) [µg/mL] | MIC (Streptococcus pyogenes [4]) [µg/mL] | MIC (Staphylococcus aureus [5]) [µg/mL] | MIC (Pseudomonas aeruginosa) [µg/mL] | MIC (Streptococcus pyogenes [6]) [µg/mL] | MIC (Staphylococcus aureus [7]) [µg/mL]
1 | CCc1ccccc1Nc1c2ccccc2[n+](C)c2ccccc12.[Cl-] | > 64 | > 64 | > 64 | > 64 | > 64 | > 64 | > 64 | > 64 | > 64 | > 64 | –
2 | C[n+]1c2ccccc2c(Nc2ccccn2)c2ccccc21.[Cl-] | > 64 | > 64 | > 64 | 64 | > 64 | > 64 | > 64 | > 64 | > 64 | > 64 | –
3 | CCCNc1c2ccccc2[n+](C)c2ccccc12.[Cl-] | > 64 | > 64 | > 64 | > 64 | 64 | > 64 | 64 | > 64 | > 64 | 32 | –
4 | C[n+]1c2ccccc2c(NC2CCCCC2)c2ccccc21.[Cl-] | > 64 | > 64 | > 64 | 32 | > 64 | > 64 | 64 | > 64 | > 64 | > 64 | –
5 | C[n+]1c2ccccc2c(Nc2ccc(Cl)cc2Cl)c2ccccc21.[Cl-] | > 64 | > 64 | > 64 | > 64 | > 64 | > 64 | > 64 | > 64 | > 64 | > 64 | –
6 | C[n+]1c2ccccc2c(Nc2ccccc2C(F)(F)F)c2ccccc21.[Cl-] | > 64 | > 64 | > 64 | > 64 | > 64 | > 64 | > 64 | > 64 | > 64 | > 64 | –
7 | C[n+]1c2ccccc2c(Nc2ncccn2)c2ccccc21.[Cl-] | > 64 | > 64 | > 64 | > 64 | > 64 | > 64 | > 64 | > 64 | > 64 | > 64 | –
8 | C[n+]1c2ccccc2c(NC2CC2)c2ccccc21.[Cl-] | > 64 | > 64 | > 64 | > 64 | > 64 | > 64 | 64 | > 64 | > 64 | > 64 | –
9 | C[n+]1c2ccccc2c(Nc2ccccc2)c2ccccc21.[Cl-] | > 64 | > 64 | > 64 | > 64 | > 64 | > 64 | > 64 | > 64 | > 64 | > 64 | –
10 | COc1ccc(Nc2c3ccccc3[n+](C)c3ccccc23)c(OC)c1.[Cl-] | > 64 | > 64 | > 64 | > 64 | > 64 | > 64 | > 64 | > 64 | > 64 | > 64 | –
11 | C[n+]1c2ccccc2c(Nc2ccc(F)cc2F)c2ccccc21.[Cl-] | > 64 | > 64 | > 64 | > 64 | > 64 | > 64 | > 64 | > 64 | > 64 | > 64 | –
12 | CCNc1c2ccccc2[n+](C)c2ccccc12.[Cl-] | > 64 | > 64 | > 64 | 64 | > 64 | > 64 | 64 | > 64 | > 64 | 64 | –
13 | C[n+]1c2ccccc2c(Nc2nccs2)c2ccccc21.[Cl-] | > 64 | > 64 | > 64 | > 64 | > 64 | > 64 | > 64 | > 64 | > 64 | > 64 | –
14 | O=C(O)c1cn(C2CC2)c2cc(N3CCNCC3)c(F)cc2c1=O [CIPROFLOXACIN] | – | – | – | – | > 64 | – | – | – | – | – | > 64
15 | Cc1ccc(Nc2c3ccccc3[n+](C)c3ccccc23)c(C)c1.[Cl-] | > 64 | > 64 | > 64 | > 64 | > 64 | > 64 | > 64 | > 64 | > 64 | > 64 | –
